# Experimental data from ChEMBL document CHEMBL4373713, “Effect of 1-Deoxynojirimycin Isolated from Mulberry Leaves on Glucose Metabolism and Gut Microbiota in a Streptozotocin-Induced Diabetic Mouse Model” (J Nat Prod, 2019).
# Calls of active or inactive are those of the source. No cut-off for these calls is given here.
# How the values were obtained:
# Format in all cases: functional, organism-based
# Mus musculus [1] = experiment: Antidiabetic activity in STZ-induced Kunming mouse model of diabetes assessed as increase in glucose tolerance 31.25 to 125 mg/kg, po administered QD administered via gavage for 4 weeks and measured on day 26 followed by glucose challenge after 30 mins during compound dosing by OGTT
# Method in brief: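 On treatment day 26, after a 12 h fast, diabetic mice received oral glucose at 2.0 g/kg. Tail-tip blood glucose was read at 0, 30, 60, 90 and 120 min. Daily gavage dosing was 31.25–125 mg/kg, n=10 per group.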
# Mus musculus [2] = experiment: Antidiabetic activity in STZ-induced Kunming mouse model of diabetes assessed as down regulation of PCB expression level in liver at 62.5 to 125 m/kg, po administered QD administered via gavage for 4 weeks by Western blot analysis
# Method in brief: (§1)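 Livers from diabetic mice after 28 days of daily gavage (31.25–125 mg/kg) were homogenized and spun at 14 000g, 4 °C. Proteins were run on 10% SDS-PAGE and transferred to PVDF, then blocked in 5% milk for 1 h. Primary antibodies (GK, PK, PFK, PCB, PEPCK, FBPase, G-6-Pase, p-IR Tyr999, p-IRS-1 Ser307) were applied for 1 h at 25 °C, followed by HRP anti-rabbit IgG and ECL detection. Mean ± SD, Duncan's test.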
# Mus musculus [3] = experiment: Antidiabetic activity in STZ-induced Kunming mouse model of diabetes assessed as down regulation of fructose-1-6-phosphatase expression level in liver at 31.25 to 125 m/kg, po administered QD administered via gavage for 4 weeks by Western blot analysis; method in brief: as §1
# Mus musculus [4] = experiment: Antidiabetic activity in STZ-induced Kunming mouse model of diabetes assessed as increase in Lactococcus level in feces at 31.25 to 125 mg/kg, po administered QD administered via gavage for 4 weeks by 16S rDNA based DNA sequencing analysis
# Mus musculus [5] = experiment: Antidiabetic activity in STZ-induced Kunming mouse model of diabetes assessed as decrease in Anaer-ostipes level in feces at 31.25 to 125 mg/kg, po administered QD administered via gavage for 4 weeks by 16S rDNA based DNA sequencing analysis
# Mus musculus [6] = experiment: Antidiabetic activity in STZ-induced Kunming mouse model of diabetes assessed as increase in LPL mRNA level at 31.25 to 125 m/kg, po administered QD administered via gavage for 4 weeks by RT-PCR analysis
# Method in brief: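 Liver RNA was Trizol-extracted and reverse-transcribed. qPCR ran 95 °C 10 min, then 45 cycles of 95 °C 15 s, 55 °C 20 s and 72 °C 30 s. LPL was normalized to β-actin and quantified by 2−ΔΔCt. Samples came from STZ/high-fat-diet diabetic mice gavaged daily for 28 days at 31.25–125 mg/kg.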
# Mus musculus [7] = experiment: Antidiabetic activity in STZ-induced Kunming mouse model of diabetes assessed as decrease in Rumino-coccaceae UCG-014 level in feces at 31.25 to 125 mg/kg, po administered QD administered via gavage for 4 weeks by 16S rDNA based Illumina sequencing method
# Mus musculus [8] = experiment: Antidiabetic activity in STZ-induced Kunming mouse model of diabetes assessed as increase in Lactobacillus level in feces at 31.25 to 125 mg/kg, po administered QD administered via gavage for 4 weeks by 16S rDNA based Illumina sequencing method
# Mus musculus [9] = experiment: Antidiabetic activity in STZ-induced Kunming mouse model of diabetes assessed as decrease in Escherichia-Shigella level in feces at 31.25 to 125 mg/kg, po administered QD administered via gavage for 4 weeks by 16S rDNA based Illumina sequencing method
# Mus musculus [10] = experiment: Antidiabetic activity in STZ-induced Kunming mouse model of diabetes assessed as decrease in Weis-sella level in feces at 31.25 to 125 mg/kg, po administered QD administered via gavage for 4 weeks by 16S rDNA based DNA sequencing analysis
# Mus musculus [11] = experiment: Antidiabetic activity in STZ-induced Kunming mouse model of diabetes assessed as decrease in pyruvic acid level at 31.25 to 125 m/kg, po administered QD administered via gavage for 4 weeks
# Method in brief: (§2)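 Diabetic mice (high-fat diet plus STZ 35 mg/kg i.p.) were dosed by gavage once daily for 28 days at 31.25–125 mg/kg. After an overnight fast at endpoint, liver and plasma were collected. ALT, hepatic glycogen and pyruvic acid were measured with commercial kits.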
# Mus musculus [12] = experiment: Antidiabetic activity in po dosed STZ-induced Kunming mouse model of diabetes assessed as increase in Firmicutes level in feces administered QD administered via gavage for 4 weeks by 16S rDNA based Illumina sequencing method
# Mus musculus [13] = experiment: Antidiabetic activity in STZ-induced Kunming mouse model of diabetes assessed as increase in Oscillibacter level in feces at 31.25 to 125 mg/kg, po administered QD administered via gavage for 4 weeks by 16S rDNA based Illumina sequencing method
# Mus musculus [14] = experiment: Antidiabetic activity in STZ-induced Kunming mouse model of diabetes assessed as down regulation of glucose-6-phosphatase expression level in liver at 62.5 to 125 m/kg, po administered QD administered via gavage for 4 weeks by Western blot analysis; method in brief: as §1
# Mus musculus [15] = experiment: Antidiabetic activity in STZ-induced Kunming mouse model of diabetes assessed as decrease in Bacteroidales S24-7 level in feces at 62.5 to 125 mg/kg, po administered QD administered via gavage for 4 weeks by 16S rDNA based DNA sequencing analysis
# Mus musculus [16] = experiment: Antidiabetic activity in STZ-induced Kunming mouse model of diabetes assessed as increase in PK expression level in liver at 62.5 to 125 m/kg, po administered QD administered via gavage for 4 weeks by Western blot analysis; method in brief: as §1
# Mus musculus [17] = experiment: Antidiabetic activity in STZ-induced Kunming mouse model of diabetes assessed as increase in PFK expression level in liver at 125 m/kg, po administered QD administered via gavage for 4 weeks by Western blot analysis; method in brief: as §1
# Mus musculus [18] = experiment: Antidiabetic activity in STZ-induced Kunming mouse model of diabetes assessed as increase in Alistipes level in feces at 31.25 to 125 mg/kg, po administered QD administered via gavage for 4 weeks by 16S rDNA based DNA sequencing analysis
# Mus musculus [19] = experiment: Antidiabetic activity in po dosed STZ-induced Kunming mouse model of diabetes assessed as reduction in ALT activity administered QD administered via gavage for 4 weeks; method in brief: as §2
# Mus musculus [20] = experiment: Antidiabetic activity in STZ-induced Kunming mouse model of diabetes assessed as increase in Lackno-spiraceae NK4A136 level in feces at 31.25 to 125 mg/kg, po administered QD administered via gavage for 4 weeks by 16S rDNA based Illumina sequencing method
structure (smiles),measurement,setting,value
OC[C@H]1NC[C@H](O)[C@@H](O)[C@@H]1O,Activity,Mus musculus [1],Active
same,Activity,Mus musculus [2],Active
same,Activity,Mus musculus [3],Active
same,Activity,Mus musculus [4],inactive
same,Activity,Mus musculus [5],Active
same,Activity,Mus musculus [6],Active
same,Activity,Mus musculus [7],Active
same,Activity,Mus musculus [8],Active
same,Activity,Mus musculus [9],inactive
same,Activity,Mus musculus [10],Active
same,Activity,Mus musculus [11],Active
same,Activity,Mus musculus [12],Dose-dependent effect
same,Activity,Mus musculus [13],Active
same,Activity,Mus musculus [14],Active
same,Activity,Mus musculus [15],Active
same,Activity,Mus musculus [16],Active
same,Activity,Mus musculus [17],Active
same,Activity,Mus musculus [18],Active
same,Activity,Mus musculus [19],Dose-dependent effect
same,Activity,Mus musculus [20],Active
